According to ChEMBL document CHEMBL1781932 (J Med Chem, 2011):
Values after ≈ are worked out from the molar mass of the structure shown.

Columns and labels:
Format in all cases: functional
Pseudomonas aeruginosa = assay: Antimicrobial activity against tetracycline-susceptible Pseudomonas aeruginosa isolate 111 by CLSI dilution method
Outline: (§1)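 Broth microdilution per CLSI in fresh cation-adjusted Mueller Hinton broth, kept at 4 °C before testing, with defibrinated horse blood added as appropriate. Strains were from ATCC. MIC in µg/mL. Runs were accepted when comparator antibiotics against ATCC quality-control strains fell within recommended ranges.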

Staphylococcus aureus [1] = assay: Antimicrobial activity against tetracycline-susceptible Staphylococcus aureus isolate 101 by CLSI dilution method
Streptococcus pneumoniae [2] = assay: Antimicrobial activity against tetracycline-resistant Streptococcus pneumoniae isolate 160 harboring tetM gene by CLSI dilution method
Enterococcus faecalis [3] = assay: Antimicrobial activity against tetracycline-susceptible Enterococcus faecalis isolate 103 by CLSI dilution method; outline: as §1
Escherichia coli [4] = assay: Antimicrobial activity against tetracycline-resistant Escherichia coli isolate 155 harboring tetA gene by CLSI dilution method
Klebsiella pneumoniae [5] = assay: Antimicrobial activity against tetracycline-resistant Klebsiella pneumoniae isolate 153 harboring tetA gene by CLSI dilution method
Streptococcus pneumoniae [6] = assay: Antimicrobial activity against tetracycline-susceptible Streptococcus pneumoniae isolate 106 by CLSI dilution method; outline: as §1
Staphylococcus aureus [7] = assay: Antimicrobial activity against tetracycline-resistant Staphylococcus aureus isolate 158 harboring tetK gene by CLSI dilution method
Acinetobacter baumannii = assay: Antimicrobial activity against tetracycline-susceptible Acinetobacter baumannii isolate 110 by CLSI dilution method; outline: as §1
Escherichia coli [8] = assay: Antimicrobial activity against tetracycline-susceptible Escherichia coli isolate 107 by CLSI dilution method; outline: as §1
Enterobacter cloacae = assay: Antimicrobial activity against tetracycline-susceptible Enterobacter cloacae isolate 108 by CLSI dilution method; outline: as §1
Enterococcus faecalis [9] = assay: Antimicrobial activity against tetracycline-resistant Enterococcus faecalis isolate 159 harboring […] gene by CLSI dilution method
Staphylococcus aureus [10] = assay: Antimicrobial activity against methicillin-, tetracycline-resistant Staphylococcus aureus isolate 161 harboring tetM gene by CLSI dilution method
Klebsiella pneumoniae [11] = assay: Antimicrobial activity against tetracycline-susceptible Klebsiella pneumoniae isolate 109 by CLSI dilution method; outline: as §1

Structure (SMILES)	MIC (Pseudomonas aeruginosa) [µg/mL]	MIC (Staphylococcus aureus [1]) [µg/mL]	MIC (Streptococcus pneumoniae [2]) [µg/mL]	MIC (Enterococcus faecalis [3]) [µg/mL]	MIC (Escherichia coli [4]) [µg/mL]	MIC (Klebsiella pneumoniae [5]) [µg/mL]	MIC (Streptococcus pneumoniae [6]) [µg/mL]	MIC (Staphylococcus aureus [7]) [µg/mL]	MIC (Acinetobacter baumannii) [µg/mL]	MIC (Escherichia coli [8]) [µg/mL]	MIC (Enterobacter cloacae) [µg/mL]	MIC (Enterococcus faecalis [9]) [µg/mL]	MIC (Staphylococcus aureus [10]) [µg/mL]	MIC (Klebsiella pneumoniae [11]) [µg/mL]
CN(C)C1CN(Cc2ccc3cc4c(c(O)c3c2)C(=O)C2=C(O)[C@]3(O)C(=O)C(C(N)=O)=C(O)[C@@H](N(C)C)[C@@H]3C[C@@H]2C4)C1	> 32	2 (≈ 3.47 µM)	1 (≈ 1.73 µM)	1 (≈ 1.73 µM)	16 (≈ 27.7 µM)	8 (≈ 13.9 µM)	0.0625 (≈ 0.108 µM)	1 (≈ 1.73 µM)	4 (≈ 6.94 µM)					
COc1c2c(c(O)c3cc(CNC(C)(C)C)ccc13)C(=O)C1=C(O)[C@]3(O)C(=O)C(C(N)=O)=C(O)[C@@H](N(C)C)[C@@H]3C[C@@H]1C2	16 (≈ 27.6 µM)	0.25 (≈ 0.431 µM)	0.5 (≈ 0.863 µM)	0.25 (≈ 0.431 µM)	8 (≈ 13.8 µM)	8 (≈ 13.8 µM)	0.0156 (≈ 0.0269 µM)	0.25 (≈ 0.431 µM)	2 (≈ 3.45 µM)	1 (≈ 1.73 µM)				
CN(C)[C@@H]1C(O)=C(C(N)=O)C(=O)[C@@]2(O)C(O)=C3C(=O)c4c(cc5ccc(CN6CCCC6)cc5c4O)C[C@H]3C[C@@H]12	> 32	0.5 (≈ 0.913 µM)	0.125 (≈ 0.228 µM)	0.25 (≈ 0.457 µM)		4 (≈ 7.3 µM)	0.0625 (≈ 0.114 µM)	0.25 (≈ 0.457 µM)	1 (≈ 1.83 µM)	1 (≈ 1.83 µM)	4 (≈ 7.3 µM)	2 (≈ 3.65 µM)	2 (≈ 3.65 µM)	
CN(C)c1c2c(c(O)c3cc(CN4CCCC4)ccc13)C(=O)C1=C(O)[C@]3(O)C(=O)C(C(N)=O)=C(O)[C@@H](N(C)C)[C@@H]3C[C@@H]1C2	> 32	0.5 (≈ 0.846 µM)		0.25 (≈ 0.423 µM)	8 (≈ 13.5 µM)	32 (≈ 54.2 µM)	< 0.0156	0.5 (≈ 0.846 µM)	16 (≈ 27.1 µM)	2 (≈ 3.39 µM)	16 (≈ 27.1 µM)	2 (≈ 3.39 µM)	2 (≈ 3.39 µM)	
CCCN(CCC)c1c2c(c(O)c3cc(CN4CCC4)ccc13)C(=O)C1=C(O)[C@]3(O)C(=O)C(C(N)=O)=C(O)[C@@H](N(C)C)[C@@H]3C[C@@H]1C2	> 32	0.5 (≈ 0.79 µM)	0.5 (≈ 0.79 µM)	0.5 (≈ 0.79 µM)	> 32	> 32	0.125 (≈ 0.198 µM)	0.5 (≈ 0.79 µM)	8 (≈ 12.6 µM)	32 (≈ 50.6 µM)	> 32	4 (≈ 6.32 µM)		> 32
CN(C)Cc1cccc2c(O)c3c(cc12)C[C@H]1C[C@H]2[C@H](N(C)C)C(O)=C(C(N)=O)C(=O)[C@@]2(O)C(O)=C1C3=O	> 32	1 (≈ 1.92 µM)	2 (≈ 3.83 µM)	1 (≈ 1.92 µM)	> 32	> 32	0.25 (≈ 0.479 µM)	0.5 (≈ 0.959 µM)	16 (≈ 30.7 µM)	4 (≈ 7.67 µM)	> 32	32 (≈ 61.4 µM)		
CN(C)[C@@H]1C(O)=C(C(N)=O)C(=O)[C@@]2(O)C(O)=C3C(=O)c4c(cc5ccccc5c4O)C[C@H]3C[C@@H]12	> 32	1 (≈ 2.15 µM)	0.25 (≈ 0.538 µM)	0.5 (≈ 1.08 µM)	> 32		0.25 (≈ 0.538 µM)		8 (≈ 17.2 µM)	> 32			1 (≈ 2.15 µM)	
CN(C)CCOc1c2c(c(O)c3cc(CN4CCC4)ccc13)C(=O)C1=C(O)[C@]3(O)C(=O)C(C(N)=O)=C(O)[C@@H](N(C)C)[C@@H]3C[C@@H]1C2	> 32	4 (≈ 6.44 µM)	2 (≈ 3.22 µM)	8 (≈ 12.9 µM)	> 32	> 32	1 (≈ 1.61 µM)	4 (≈ 6.44 µM)	> 32	8 (≈ 12.9 µM)	16 (≈ 25.8 µM)		8 (≈ 12.9 µM)	32 (≈ 51.6 µM)
CN(C)c1ccc(O)c2c1C[C@H]1C[C@H]3[C@H](N(C)C)C(O)=C(C(N)=O)C(=O)[C@@]3(O)C(O)=C1C2=O [MINOCYCLINE]	16 (≈ 35 µM)	0.0625 (≈ 0.137 µM)	2 (≈ 4.37 µM)		8 (≈ 17.5 µM)	8 (≈ 17.5 µM)	< 0.0156	0.0313 (≈ 0.0684 µM)	0.0625 (≈ 0.137 µM)	0.5 (≈ 1.09 µM)	2 (≈ 4.37 µM)	16 (≈ 35 µM)	8 (≈ 17.5 µM)	
CCCNc1c2c(c(O)c3cc(CN4CCC4)ccc13)C(=O)C1=C(O)[C@]3(O)C(=O)C(C(N)=O)=C(O)[C@@H](N(C)C)[C@@H]3C[C@@H]1C2	> 32	4 (≈ 6.77 µM)	2 (≈ 3.39 µM)	4 (≈ 6.77 µM)	> 32	> 32	0.5 (≈ 0.846 µM)	4 (≈ 6.77 µM)	16 (≈ 27.1 µM)	16 (≈ 27.1 µM)	> 32	16 (≈ 27.1 µM)		32 (≈ 54.2 µM)
CN(C)[C@@H]1C(O)=C(C(N)=O)C(=O)[C@@]2(O)C(O)=C3C(=O)c4c(cc5ccc(CN6CC(C#N)C6)cc5c4O)C[C@H]3C[C@@H]12	> 32	1 (≈ 1.79 µM)	1 (≈ 1.79 µM)	1 (≈ 1.79 µM)	> 32	32 (≈ 57.3 µM)	0.25 (≈ 0.448 µM)	1 (≈ 1.79 µM)		4 (≈ 7.16 µM)		4 (≈ 7.16 µM)	2 (≈ 3.58 µM)	8 (≈ 14.3 µM)
CN(C)[C@@H]1C(O)=C(C(N)=O)C(=O)[C@@]2(O)C(O)=C3C(=O)c4c(cc5c(N)cccc5c4O)C[C@H]3C[C@@H]12	> 32	2 (≈ 4.17 µM)		4 (≈ 8.34 µM)	> 32	> 32	2 (≈ 4.17 µM)	2 (≈ 4.17 µM)	8 (≈ 16.7 µM)	> 32	> 32		4 (≈ 8.34 µM)	> 32
COc1c2c(c(O)c3cc(CN(C)C)ccc13)C(=O)C1=C(O)[C@]3(O)C(=O)C(C(N)=O)=C(O)[C@@H](N(C)C)[C@@H]3C[C@@H]1C2	32 (≈ 58 µM)	0.25 (≈ 0.453 µM)	0.25 (≈ 0.453 µM)	0.25 (≈ 0.453 µM)	8 (≈ 14.5 µM)		0.0156 (≈ 0.0283 µM)	0.25 (≈ 0.453 µM)	1 (≈ 1.81 µM)				2 (≈ 3.63 µM)	4 (≈ 7.25 µM)
CN(C)Cc1ccc2c(F)c3c(c(O)c2c1)C(=O)C1=C(O)[C@]2(O)C(=O)C(C(N)=O)=C(O)[C@@H](N(C)C)[C@@H]2C[C@@H]1C3	32 (≈ 59.3 µM)	0.5 (≈ 0.927 µM)	8 (≈ 14.8 µM)	0.25 (≈ 0.463 µM)	4 (≈ 7.41 µM)	4 (≈ 7.41 µM)	0.0156 (≈ 0.0289 µM)	0.25 (≈ 0.463 µM)	0.5 (≈ 0.927 µM)		4 (≈ 7.41 µM)	1 (≈ 1.85 µM)		2 (≈ 3.71 µM)
CN(C)[C@@H]1C(O)=C(C(N)=O)C(=O)[C@@]2(O)C(O)=C3C(=O)c4c(cc5ccc(CN6CCC6)cc5c4O)C[C@H]3C[C@@H]12	32 (≈ 60 µM)	0.5 (≈ 0.937 µM)	0.25 (≈ 0.469 µM)	0.5 (≈ 0.937 µM)	8 (≈ 15 µM)	8 (≈ 15 µM)	0.125 (≈ 0.234 µM)	0.5 (≈ 0.937 µM)		1 (≈ 1.87 µM)		4 (≈ 7.5 µM)	2 (≈ 3.75 µM)	4 (≈ 7.5 µM)
CN(C)[C@@H]1C(O)=C(C(N)=O)C(=O)[C@@]2(O)C(O)=C3C(=O)c4c(cc5c(CN6CCC6)cccc5c4O)C[C@H]3C[C@@H]12	> 32	1 (≈ 1.87 µM)	2 (≈ 3.75 µM)	2 (≈ 3.75 µM)	> 32	> 32	0.25 (≈ 0.469 µM)	0.5 (≈ 0.937 µM)	32 (≈ 60 µM)	8 (≈ 15 µM)			4 (≈ 7.5 µM)	16 (≈ 30 µM)
COc1c2c(c(O)c3cc(F)ccc13)C(=O)C1=C(O)[C@]3(O)C(=O)C(C(N)=O)=C(O)[C@@H](N(C)C)[C@@H]3C[C@@H]1C2	> 32	0.125 (≈ 0.244 µM)	8 (≈ 15.6 µM)	0.5 (≈ 0.976 µM)	16 (≈ 31.2 µM)	> 32		0.125 (≈ 0.244 µM)	1 (≈ 1.95 µM)	16 (≈ 31.2 µM)	> 32		0.5 (≈ 0.976 µM)	32 (≈ 62.4 µM)
CN(C)[C@@H]1C(O)=C(C(N)=O)C(=O)[C@@]2(O)C(O)=C3C(=O)c4c(c(F)c5ccc(CNC6CC6)cc5c4O)C[C@H]3C[C@@H]12	> 32			0.5 (≈ 0.907 µM)	8 (≈ 14.5 µM)	8 (≈ 14.5 µM)	0.0625 (≈ 0.113 µM)		0.25 (≈ 0.453 µM)	2 (≈ 3.63 µM)	4 (≈ 7.25 µM)	2 (≈ 3.63 µM)	2 (≈ 3.63 µM)	4 (≈ 7.25 µM)
CCNCc1ccc2c(F)c3c(c(O)c2c1)C(=O)C1=C(O)[C@]2(O)C(=O)C(C(N)=O)=C(O)[C@@H](N(C)C)[C@@H]2C[C@@H]1C3	16 (≈ 29.7 µM)	0.5 (≈ 0.927 µM)		0.25 (≈ 0.463 µM)	8 (≈ 14.8 µM)	8 (≈ 14.8 µM)	0.0313 (≈ 0.058 µM)		1 (≈ 1.85 µM)	1 (≈ 1.85 µM)	2 (≈ 3.71 µM)	2 (≈ 3.71 µM)	2 (≈ 3.71 µM)	4 (≈ 7.41 µM)
CNC(=O)Oc1c2c(c(O)c3cc(CN4CCC4)ccc13)C(=O)C1=C(O)[C@]3(O)C(=O)C(C(N)=O)=C(O)[C@@H](N(C)C)[C@@H]3C[C@@H]1C2	> 32	8 (≈ 13.2 µM)	4 (≈ 6.59 µM)	8 (≈ 13.2 µM)	> 32	> 32	1 (≈ 1.65 µM)		> 32	32 (≈ 52.8 µM)	> 32			> 32
CN(C)[C@@H]1C(O)=C(C(N)=O)C(=O)[C@@]2(O)C(O)=C3C(=O)c4c(cc5cc(N)ccc5c4O)C[C@H]3C[C@@H]12	> 32		8 (≈ 16.7 µM)	4 (≈ 8.34 µM)	> 32	> 32	2 (≈ 4.17 µM)		16 (≈ 33.4 µM)	> 32	> 32			> 32
